ChEMBL document CHEMBL3407371, “Elimination of a cholecystokinin receptor agonist 'trigger' in an effort to develop positive allosteric modulators without intrinsic agonist activity” (Bioorg Med Chem Lett, 2015)
The source made the active and inactive calls. The calls are words filed in the database; no cut-off is given here.

What was measured:
[1] = target: T1, Gastrin/cholecystokinin type B receptor (Homo sapiens, UniProt P32239); assay type: cell-based, CHO
T1 sequence (P32239 whole entry): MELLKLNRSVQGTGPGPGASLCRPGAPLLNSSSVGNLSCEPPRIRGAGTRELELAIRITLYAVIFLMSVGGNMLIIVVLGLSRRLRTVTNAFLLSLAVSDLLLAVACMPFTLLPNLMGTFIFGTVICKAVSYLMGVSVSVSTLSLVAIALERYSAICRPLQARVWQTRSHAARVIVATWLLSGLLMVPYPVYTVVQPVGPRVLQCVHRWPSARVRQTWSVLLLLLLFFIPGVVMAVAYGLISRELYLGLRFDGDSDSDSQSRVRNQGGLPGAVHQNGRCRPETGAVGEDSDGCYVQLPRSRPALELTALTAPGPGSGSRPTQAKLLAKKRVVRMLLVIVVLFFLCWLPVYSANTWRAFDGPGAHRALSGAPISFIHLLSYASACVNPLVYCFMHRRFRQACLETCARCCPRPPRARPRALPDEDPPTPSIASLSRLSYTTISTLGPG

[2] = target: T2, Cholecystokinin receptor type A (Homo sapiens, UniProt P32238); assay type: cell-based, CHO
T2 sequence (P32238 whole entry): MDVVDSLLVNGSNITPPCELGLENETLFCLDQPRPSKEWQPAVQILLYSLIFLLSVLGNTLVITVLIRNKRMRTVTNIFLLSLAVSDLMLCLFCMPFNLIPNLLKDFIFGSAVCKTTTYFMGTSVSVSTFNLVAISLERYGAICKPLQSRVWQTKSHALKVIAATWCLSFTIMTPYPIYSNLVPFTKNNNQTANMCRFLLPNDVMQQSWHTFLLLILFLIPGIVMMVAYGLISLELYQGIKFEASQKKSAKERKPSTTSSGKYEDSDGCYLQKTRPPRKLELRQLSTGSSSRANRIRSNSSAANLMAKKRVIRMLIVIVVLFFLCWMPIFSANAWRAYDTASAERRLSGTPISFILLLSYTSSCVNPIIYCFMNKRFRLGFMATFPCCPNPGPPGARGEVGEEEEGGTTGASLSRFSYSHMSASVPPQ

[3] = target: T3, Gastrin/cholecystokinin type B receptor (Homo sapiens) (UniProt P32239); experiment: Activity at CCK2R (unknown origin) expressed in CHO cells assessed as stimulation of intracellular calcium responses; assay type: functional, cell-based
T3 sequence (whole entry): T1 sequence (P32239 whole entry)
How it was run: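 Intact CHO cell lines stably expressing CCK1R or CCK2R; intracellular calcium measured after adding compound alone. […] Peak responses and EC50 values taken from concentration-response curves. Duplicate determinations, at least three independent experiments, means ± S.E.M.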

[4] = target: T2, Cholecystokinin receptor type A; assay type: cell-based, CHO; remark: listed apart in the source
[5] = target: T2, Cholecystokinin receptor type A; assay type: functional, cell-based; conditions: cho
[6] = target: T1, Gastrin/cholecystokinin type B receptor; assay type: cell-based, CHO; remark: listed apart in the source
[7] = target: T2, Cholecystokinin receptor type A; experiment: Activity at CCK1R (unknown origin) expressed in CHO cells assessed as stimulation of intracellular calcium responses; assay type: functional, cell-based
How it was run: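 Intact CHO cell lines stably expressing CCK1R or CCK2R; intracellular calcium measured after adding compound alone. Peak responses and EC50 values taken from concentration-response curves. Duplicate determinations, at least three independent experiments, means ± S.E.M.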

[8] = target: T4, Cholecystokinin receptor type A (Homo sapiens) (UniProt P32238); conditions: CHO, 1 uM
T4 sequence (whole entry): T2 sequence (P32238 whole entry)

[9] = target: T5, Cholecystokinin receptor type A (Homo sapiens, UniProt P32238); assay type: cell-based; conditions: cho
[10] = target: T6, Cholecystokinin receptor type A (Homo sapiens, UniProt P32238, N98T); assay type: cell-based, CHO
T6 sequence (P32238 whole entry N98T): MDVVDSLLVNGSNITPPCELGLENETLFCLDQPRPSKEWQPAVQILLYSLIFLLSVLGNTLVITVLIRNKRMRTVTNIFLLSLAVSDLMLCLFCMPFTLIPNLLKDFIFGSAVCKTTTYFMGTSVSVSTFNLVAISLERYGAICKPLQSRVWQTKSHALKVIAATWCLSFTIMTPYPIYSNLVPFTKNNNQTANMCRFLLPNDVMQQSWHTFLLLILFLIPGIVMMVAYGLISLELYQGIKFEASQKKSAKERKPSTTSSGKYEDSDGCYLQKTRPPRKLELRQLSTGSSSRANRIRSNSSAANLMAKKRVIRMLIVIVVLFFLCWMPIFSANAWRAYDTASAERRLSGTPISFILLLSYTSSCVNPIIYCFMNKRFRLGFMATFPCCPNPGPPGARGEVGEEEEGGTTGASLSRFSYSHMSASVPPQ

[11] = target: T7, Cholecystokinin receptor type A (Homo sapiens, UniProt P32238, L356H); assay type: cell-based, CHO
T7 sequence (P32238 whole entry L356H): as the sequence (P32238 whole entry N98T) above, with T98N, L356H counted along it

[12] = target: T7, Cholecystokinin receptor type A; assay type: cell-based, CHO; remark: listed apart in the source
[13] = target: T8, Cholecystokinin receptor type A (Homo sapiens, UniProt P32238, T117V/T118S); assay type: cell-based, CHO
T8 sequence (P32238 whole entry T117V/T118S): as the sequence (P32238 whole entry N98T) above, with T98N, T117V, T118S counted along it

[14] = target: T8, Cholecystokinin receptor type A; assay type: cell-based, CHO; remark: listed apart in the source
[15] = target: T5, Cholecystokinin receptor type A; assay type: cell-based; conditions: cho; remark: listed apart in the source
[16] = target: T6, Cholecystokinin receptor type A; assay type: cell-based, CHO; remark: listed apart in the source
[17] = target: T1, Gastrin/cholecystokinin type B receptor; assay type: cell-based, CHO; remark: listed apart in the source
[18] = target: T5, Cholecystokinin receptor type A; assay type: cell-based; conditions: cho; remark: listed apart in the source

SMILES | IC50 [1] [nM] | IC50 [2] [nM] | Activity [3] | IC50 [4] [nM] | EC50 [5] | IC50 [6] [nM] | EC50 [7] [nM] | inhibition [8] | IC50 [9] | IC50 ([10]; cho) | IC50 [11] [nM] | IC50 [12] [nM] | IC50 [13] [nM] | IC50 [14] [nM] | IC50 [15] [nM] | IC50 ([10]; read-out: IC50) [nM] | IC50 [16] [nM] | IC50 [17] [nM] | IC50 [18] [nM]
CC(C)N(C(=O)CN1C(=O)[C@H](NC(=O)Nc2cccc(C(=O)O)c2)C(=O)N(c2ccccc2)c2ccccc21)c1ccccc1 | 5.6 | 105 | inactive | 128 | Not Active | 2.7 | 0.8 | – | – | – | – | – | – | – | – | – | – | – | –
O=C(CN1C(=O)C(NC(=O)Nc2ccccc2)C(=O)N(c2ccccc2)c2ccccc21)Nc1ccccc1 (stereo not given) | – | – | inactive | – | – | – | – | inactive | Not Active | Not Active | – | – | – | – | – | – | – | – | –
COc1ccc(N(C)C(=O)CN2C(=O)C(NC(=O)Nc3ccccc3)C(=O)N(c3ccccc3)c3ccccc32)cc1 (stereo not given) | 48.6 | – | inactive | – | – | – | 90 | inactive | Not Active | – | 233 | 153 | 334 | 50.2 | > 1000 | 875 | 40.3 | 20.3 | 151
